Shown are actives, neighbours in structure and some others; about 3.5% of the full set was active somewhere.
RGS4 act: RGS4 potentiators or activators, primary screen, cell-based, HEK293 M3R inducible RGS4, calcium flux; carbachol calcium flux Fluo4; stronger effect = lower value; B-score at 10 µM; 310,000 tested, 0.92% active;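 active means B-score of the integrated calcium signal more than 4 SD below the library mean, with starting fluorescence not abnormally high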;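 further: negative B-score means reduced calcium response which marks RGS4 activation or potentiation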
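Material: M3R-expressing HEK293 line, RGS4 induced by doxycycline | Schedule: Overnight RGS4 induction, 30 min dye load 37 °C, 20 min compound RT | Measured by: Fluo4 fluorescence kinetic imaging of calcium | Read-out: Integrated calcium ratio converted to B score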
RGS4 inh: RGS4 inhibitors, primary screen, cell-based, HEK293 M3R inducible RGS4, calcium flux; Regulator of G-protein signaling 4 (Homo sapiens), P49798; Fluo-4 calcium flux; stronger effect = higher value; triggered by carbachol at its EC20; B-score at 10 µM; 310,000 tested, 0.45% active; AID 463165, 2010;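 active means B-score, a plate-corrected calcium signal, over three deviations above library mean, with baseline fluorescence within five deviations of library mean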;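 further: RGS4 expression induced by doxycycline in cells with stable M3 receptor; B-score is computed from the integrated fluorescence ratio over baseline after carbachol; higher B-score means a larger calcium signal and so more RGS4 inhibition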
Target sequence (P49798 whole entry, looked up): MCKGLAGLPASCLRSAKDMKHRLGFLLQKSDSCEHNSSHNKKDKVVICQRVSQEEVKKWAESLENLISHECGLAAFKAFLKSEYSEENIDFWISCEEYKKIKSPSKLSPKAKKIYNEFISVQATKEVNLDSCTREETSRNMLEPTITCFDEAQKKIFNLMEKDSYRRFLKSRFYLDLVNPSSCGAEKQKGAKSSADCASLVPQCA
MrgX1 allo act: positive allosteric modulators of MrgX1, primary screen, HEK293 cells, Fluo-4 calcium flux; FDSS; stronger effect = higher value; B-score at 10 µM; 310,000 tested, 0.63% active;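 active means plate-corrected calcium response at least 3 library SD above typical, normal starting fluorescence, not activating the receptor alone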;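 further: compound read alongside a low EC10 to EC30 dose of BAM8-22 agonist; peak minus trough fluorescence over baseline measured at the second addition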
Target sequence (Q96LB2 whole entry, looked up): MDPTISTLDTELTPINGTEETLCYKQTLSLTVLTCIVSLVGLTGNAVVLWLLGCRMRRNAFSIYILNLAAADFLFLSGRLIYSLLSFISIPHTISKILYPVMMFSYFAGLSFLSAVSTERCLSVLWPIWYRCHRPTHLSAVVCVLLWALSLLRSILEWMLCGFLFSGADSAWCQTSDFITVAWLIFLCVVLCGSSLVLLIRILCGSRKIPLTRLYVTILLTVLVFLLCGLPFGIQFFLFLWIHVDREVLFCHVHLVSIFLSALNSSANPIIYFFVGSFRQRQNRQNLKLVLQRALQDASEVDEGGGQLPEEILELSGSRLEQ
MrgX1 antag: antagonists of human MrgX1 receptor, primary screen, HEK293 cells, Fluo-4 calcium flux. B-score at 10 µM. BAM8-22 antagonism; stronger effect = lower value. 310,000 tested, 1.3% active. Mas-related G-protein coupled receptor member X1 (Homo sapiens), Q96LB2;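 active means calcium-response B-score plate-corrected more than 3 library SD below zero, starting fluorescence within 5 deviations, no agonist response on first addition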;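 further: peak minus trough fluorescence over baseline after final BAM8-22 challenge near maximal dose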
MrgX1 agonist: agonists of human MrgX1 receptor, primary screen, HEK293 cells, Fluo-4 calcium flux; Mas-related G-protein coupled receptor member X1 (Homo sapiens), Q96LB2; Fluo-4 calcium fluorescence, agonist mode; stronger effect = higher value; B-score at 10 µM; 310,000 tested, 0.44% active;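 active means calcium response B-score plate-corrected fluorescence ratio at least 3 library SD, with starting fluorescence B-score inside 5 SD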
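times = overnight plating, then 30 min 37 °C plus 30 min room-temperature dye loading | assay system = stable human MrgX1 HEK293 cell line | input = fifteen thousand cells per well | signal = kinetic calcium dye fluorescence, Fluo-4 NW | dosing = compound delivered in addition one of three | read-out = B-scored fluorescence response ratio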
MrgX1 antag conf: MrgX1 receptor antagonists, duplicate retest, confirmation, HEK293 cells, Fluo-4 calcium flux | BAM8-22 calcium flux; stronger effect = lower value | remaining BAM8-22 calcium response % of control (stronger effect = lower value), % at 10 µM | AID 602420, 2012 | shares compounds with MrgX1 antag | 2,300 tested, 19% active;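 active means remaining agonist calcium response no higher than 100% minus 3 SD of agonist-only control wells, with starting fluorescence near control levels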;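 further: agonist BAM8-22 given at a near maximal EC90 to ECmax level; peak minus minimum fluorescence divided by baseline after agonist addition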
HEK293 Ca flux: nonspecific calcium signal in parental HEK293, confirmation, counter-screen for MrgX1 antagonist project, parental HEK293 cells, Fluo-4 calcium flux; fluorescence ratio F(max-min)/F0 at 10 µM; Fluo-4 calcium fluorescence, FDSS; AID 624111, 2012; 4,000 tested, 2% active; shares compounds with MrgX1 antag;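 active means duplicate-averaged calcium fluorescence ratio at least three times the standard deviation of buffer wells, a nonspecific response in parental cells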
HEK293 Ca counter: calcium response in parental HEK293 cells, primary screen, counter-screen for MrgX1 allosteric activator project, cell-based, Fluo-4 calcium flux, duplicate; AID 624114, 2012; fluorescence ratio F(max-min)/F0 at 10 µM; 4,000 tested, 0.4% active; shares compounds with MrgX1 antag; Fluo-4 fluorescence ratio; stronger effect = higher value;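 active means calcium fluorescence ratio, averaged over duplicates, at least 3 SD of the buffer-well ratio, meaning a nonspecific response in receptor-free cells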;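 further: untransfected parental HEK293 lacking MrgX1 used as counterscreen for MrgX1 allosteric activators; fluorescence change taken during the second addition on a kinetic imager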
HEK293 Ca cntr2: calcium response in parental HEK293 cells, primary screen, counter-screen for MrgX1 agonist project, cell-based, Fluo-4 calcium flux, duplicate, agonist mode; 4,000 tested, 8.7% active; Fluo-4 calcium fluorescence (FDSS); stronger effect = higher value; shares compounds with MrgX1 antag; AID 624115, 2012; fluorescence ratio F(max-min)/F0 at 10 µM;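 active means calcium fluorescence ratio at least three times the spread of buffer wells, meaning a non-specific response in parental cells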
* hit, by the source's call; i = inactive; . = not tested or not shown.

SMILES | RGS4 act | RGS4 inh | MrgX1 allo act | MrgX1 antag | MrgX1 agonist | MrgX1 antag conf | HEK293 Ca flux | HEK293 Ca counter | HEK293 Ca cntr2
Cc1nnc(SCC(=O)Nc2ccccc2)c2ccccc12 | i | i | i | i | i | . | . | . | .
O=C(NCCCCNC(=O)c1cccnc1Cl)c1cccnc1Cl | i | i | i | -4.85* | i | i | i | i | i
O=C(NCC1CCCN1S(=O)(=O)c1ccccc1)C(=O)NC1CC1 (stereo unspecified) | i | i | i | -4.58* | i | i | i | i | i
CC(NC(=O)Cn1cnnn1)C12CC3CC(CC(C3)C1)C2 (stereo unspecified) | i | i | i | -6.79* | i | i | i | i | i
COc1cccc(NC(=O)Nc2ccc3c(c2)N(C)C(=O)CS3)c1 | i | i | i | -7.29* | i | 42.0%* | i | i | i
CCOc1cccc(CN2CCCC(C(=O)Nc3cccc(-n4cccn4)c3)C2)c1 (stereo unspecified) | i | i | i | i | i | . | . | . | .
Cc1c(NC(=S)N/N=C/c2ccc(Br)cc2)c(=O)n(-c2ccccc2)n1C | i | i | i | i | i | . | . | . | .
CCCCCNC(=O)c1cc(S(=O)(=O)N2CCCCC2)ccc1F | i | i | i | -7.91* | i | i | i | i | i
CC1(C)CC(CC(=O)O)(c2ccc(F)cc2)CCO1 (stereo unspecified) | i | i | i | -6* | i | i | i | i | i
Cc1ccccc1NC(=O)C(C)OC(=O)c1ccccc1C(=O)N(C)c1ccccc1 (stereo unspecified) | i | i | i | -5.74* | i | i | i | i | i
COc1ccccc1N1N=C(c2ccc([N+](=O)[O-])cc2)CC1c1ccccc1 (stereo unspecified) | i | i | i | -15.4* | i | i | 0.692* | i | i
CC(C)(C)C(=O)CSc1ncnc2sc3c(c12)CCC3 | i | i | i | -9.68* | i | i | i | i | i
COc1cc2cc(C(=O)O)[nH]c2c(OC)c1OC | i | i | i | -5.69* | i | i | i | i | i
COc1ccc(NC(=O)c2nnn(Cc3ccc(SC)cc3)c2N)c(OC)c1 | i | i | i | -4.68* | i | i | i | i | i
COc1ccc(-c2cc(C)no2)cc1S(=O)(=O)NCC(C)c1ccccc1 (stereo unspecified) | i | i | i | -6.66* | i | i | i | i | i
Cc1ccc(NC(=O)c2ccc(=O)[nH]c2)cc1S(=O)(=O)N1CCCCC1 | i | i | i | i | i | . | . | . | .
c1ccc(-c2cn(C[C@H]3CC[C@H](Cn4cc(-c5ccccn5)nn4)O3)nn2)nc1 | i | i | i | i | i | . | . | . | .
CCOC(=O)CSc1nc2sc3c(c2c(=O)n1-c1ccccc1)CCN(C(C)C)C3 | i | i | i | i | i | . | . | . | .
Cc1cc(Nc2ccccc2)n(C(=O)c2ccccc2)n1 | i | i | i | -6.82* | i | i | i | i | i
Cc1ccc(C)c(NS(=O)(=O)c2ccc3[nH]c(=O)oc3c2)c1 | i | i | i | -5.26* | i | i | i | i | i
O=C(NNC(=S)NC(=O)c1ccccc1[N+](=O)[O-])c1ccccc1[N+](=O)[O-] | i | i | i | i | i | . | . | . | .
CCN1CCCC1CNC(=O)CN(C)S(=O)(=O)c1ccc(Cl)cc1 (stereo unspecified) | i | i | i | i | i | . | . | . | .
C=C(C)C(=O)OCC(O)COc1ccc(C(C)(C)c2ccc(OCC(O)COC(=O)C(=C)C)cc2)cc1 (stereo unspecified) | i | i | i | i | i | . | . | . | .
CCOC(=O)c1c(NC(=O)c2c(Br)cnn2CC)sc(C)c1C | i | i | i | -7.1* | i | i | i | i | i
CC1(C)C(C=C(Cl)Cl)C1C(=O)N1CCN(c2ccccc2)CC1 (stereo unspecified) | i | i | i | -6.59* | i | i | i | i | i
SMILES | RGS4 act | RGS4 inh | MrgX1 allo act | MrgX1 antag | MrgX1 agonist | MrgX1 antag conf | HEK293 Ca flux | HEK293 Ca counter | HEK293 Ca cntr2
Cc1ccc(C(=O)NC(=S)Nc2ccc(N3CCOCC3)cc2)c(C)c1 | i | i | i | -5.41* | i | i | i | i | i
COc1ccc(-c2noc(N3CCCC(C(=O)Nc4ccc(F)cc4F)C3)n2)cc1 (stereo unspecified) | i | i | i | -4.6* | i | i | i | i | i
Cc1oc(-c2ccccc2Cl)nc1CN1CCCC1c1ccc(F)cc1 (stereo unspecified) | i | i | i | i | i | . | . | . | .
O=C1O/C(=C/c2ccccc2)N=C1c1ccccc1 | i | i | i | -4.96* | i | i | i | i | i
CSCC[C@H](NC(=O)N1CCn2c1nc1ccccc12)C(=O)NCc1ccccc1 | i | i | i | i | i | . | . | . | .
CC1CCN(CCCCOc2ccccc2Br)CC1 | i | i | i | i | i | . | . | . | .
CCN(CCn1cccn1)Cc1nc(Cc2cccc(F)c2)no1 | i | i | i | i | i | . | . | . | .
CCCCCCc1cc2cc(-c3nnc(-c4ccccc4OC)o3)c(=O)oc2cc1O | i | i | i | i | i | . | . | . | .
Clc1ccc(Cn2c(CN3CCCC3)nc3ccccc32)cc1 | i | i | i | i | i | . | . | . | .
Cc1cccc(NC(=S)NC(C)C(c2ccccc2)N2CCN(C)CC2)c1C (stereo unspecified) | i | i | i | i | i | . | . | . | .
CCCN1CCN(CCCNC(=O)C2CCCN(c3nc4ccc(OCC)cc4s3)C2)CC1 (stereo unspecified) | i | i | i | i | i | . | . | . | .
CCN(C(=O)COc1ncnc2ccc(Br)cc12)C1CCS(=O)(=O)C1 (stereo unspecified) | i | i | i | -5.67* | i | i | i | i | i
COc1ccc(/C=N/Nc2snc(SC)c2C#N)cc1OC | i | i | i | i | i | . | . | . | .
Cc1ccc(CNC(=S)NC2CCC(C(C)(C)C)CC2)cc1 (stereo unspecified) | i | i | i | -6.28* | i | 63.2%* | i | i | i
